What follows are compounds tested against T1, NUAK family SNF1-like kinase 1 (Homo sapiens, UniProt O60285) (assay: Inhibition of ARK5 (unknown origin)). Conditions: not given.
T1 sequence (O60285 whole entry): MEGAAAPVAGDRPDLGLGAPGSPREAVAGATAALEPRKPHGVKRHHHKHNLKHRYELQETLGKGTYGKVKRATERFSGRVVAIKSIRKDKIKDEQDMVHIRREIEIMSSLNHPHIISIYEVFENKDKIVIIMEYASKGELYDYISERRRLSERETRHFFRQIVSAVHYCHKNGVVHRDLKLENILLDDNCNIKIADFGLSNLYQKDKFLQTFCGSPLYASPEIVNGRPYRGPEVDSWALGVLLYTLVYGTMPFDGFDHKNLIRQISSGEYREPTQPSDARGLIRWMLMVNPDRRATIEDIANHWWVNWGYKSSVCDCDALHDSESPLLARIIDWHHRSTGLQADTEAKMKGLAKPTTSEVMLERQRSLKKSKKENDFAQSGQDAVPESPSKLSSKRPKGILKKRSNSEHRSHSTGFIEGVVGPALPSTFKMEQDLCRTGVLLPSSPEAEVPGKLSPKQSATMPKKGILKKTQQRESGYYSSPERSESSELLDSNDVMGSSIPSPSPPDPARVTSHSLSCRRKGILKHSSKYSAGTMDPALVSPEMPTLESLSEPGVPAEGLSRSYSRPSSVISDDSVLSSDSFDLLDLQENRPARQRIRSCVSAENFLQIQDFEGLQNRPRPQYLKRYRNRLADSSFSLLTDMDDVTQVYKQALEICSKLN

SMILES	IC50 [µM]
Cc1c(O)c(O)c2c(c1C=O)[C@@H]1O[C@H](O2)c2c(C)c(O)c(O)c(O)c2C1=O (racemic)	2.51

These compounds were tested against Histone deacetylase 11 (Homo sapiens, UniProt Q96DB2) (assay: Inhibition of recombinant HDAC11 (unknown origin) using Fluor-de-Lys-SIRT1 as substrate by fluorescence assay). Conditions: not given.

SMILES	IC50 [µM]
Cc1c(O)c(O)c2c(c1C=O)[C@@H]1O[C@H](O2)c2c(C)c(O)c(O)c(O)c2C1=O (racemic)	11.7

What follows are compounds tested against Aurora kinase B (Homo sapiens, UniProt Q96GD4) (assay: Inhibition of aurora-B (unknown origin)). Conditions: not given.

SMILES	IC50 [µM]
Cc1c(O)c(O)c2c(c1C=O)[C@@H]1O[C@H](O2)c2c(C)c(O)c(O)c(O)c2C1=O (racemic)	2.51

Each compound was assayed against Polyamine deacetylase HDAC10 (Homo sapiens, UniProt Q969S8) (assay: Inhibition of recombinant HDAC10 (unknown origin) using Fluor-de-Lys-SIRT1 as substrate by fluorescence assay). Conditions: not given.

SMILES	IC50 [µM]
Cc1c(O)c(O)c2c(c1C=O)[C@@H]1O[C@H](O2)c2c(C)c(O)c(O)c(O)c2C1=O (racemic)	8.4

These compounds were tested on PBMC (assay: Cytotoxicity against PBMC (unknown origin) assessed as growth inhibition after 48 hrs). Conditions: not given.
Assay type: cell-based
Outline: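 PBMCs isolated by a prior method, cultured in RPMI 1640 with 10% heat-inactivated FCS and 1% antibiotic–antimycotic at 37 °C, 5% CO2. Viability read after 48 h treatment, against DMSO-treated controls.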

SMILES	Activity
Cc1c(O)c(O)c2c(c1C=O)[C@@H]1O[C@H](O2)c2c(C)c(O)c(O)c(O)c2C1=O (racemic)	Non-toxic

These compounds were tested on Raji (assay: Antiproliferative activity against human Raji cells assessed as growth inhibition at 5 uM after 72 hrs). Conditions: read-out: GI.
Assay type: functional
Outline: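 RAJI and U-937 cells from ATCC, grown in RPMI 1640 with 10% heat-inactivated fetal calf serum and 1% antibiotic–antimycotic at 37 °C, humid 5% CO2. Treated 72 h; DMSO-treated cells as negative control; proliferation measured by a previously described method.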

SMILES	inhibition of growth at 5 µM [%]
Cc1c(O)c(O)c2c(c1C=O)[C@@H]1O[C@H](O2)c2c(C)c(O)c(O)c(O)c2C1=O (racemic)	50

What follows are compounds tested against Serine/threonine-protein kinase Nek6 (Homo sapiens, UniProt Q9HC98) (assay: Inhibition of NEK6 (unknown origin)). Conditions: not given.

SMILES	IC50 [µM]
Cc1c(O)c(O)c2c(c1C=O)[C@@H]1O[C@H](O2)c2c(C)c(O)c(O)c(O)c2C1=O (racemic)	0.52

What follows are compounds tested against Serine/threonine-protein kinase pim-1 (Homo sapiens, UniProt P11309) (assay: Inhibition of PIM1 (unknown origin)). Conditions: not given.

SMILES	IC50 [µM]
Cc1c(O)c(O)c2c(c1C=O)[C@@H]1O[C@H](O2)c2c(C)c(O)c(O)c(O)c2C1=O (racemic)	3.1

Each compound was assayed against Histone deacetylase 3 (Homo sapiens, UniProt O15379) (assay: Inhibition of recombinant HDAC3 (unknown origin) using Fluor-de-Lys-SIRT1 as substrate by fluorescence assay). Conditions: not given.

SMILES	IC50 [µM]
Cc1c(O)c(O)c2c(c1C=O)[C@@H]1O[C@H](O2)c2c(C)c(O)c(O)c(O)c2C1=O (racemic)	12.4

The compounds below were run against Proto-oncogene tyrosine-protein kinase Src (Homo sapiens, UniProt P12931) (assay: Inhibition of SRC (unknown origin)). Conditions: not given.

SMILES	IC50 [µM]
Cc1c(O)c(O)c2c(c1C=O)[C@@H]1O[C@H](O2)c2c(C)c(O)c(O)c(O)c2C1=O (racemic)	0.37

The compounds below were run against Serine/threonine-protein kinase PLK1 (Homo sapiens, UniProt P53350) (assay: Inhibition of PLK1 (unknown origin)). Conditions: not given.

SMILES	IC50 [µM]
Cc1c(O)c(O)c2c(c1C=O)[C@@H]1O[C@H](O2)c2c(C)c(O)c(O)c(O)c2C1=O (racemic)	3.18

What follows are compounds tested against Hepatocyte growth factor receptor (Homo sapiens, UniProt P08581) (assay: Inhibition of wild type MET (unknown origin)). Conditions: not given.

SMILES	IC50 [µM]
Cc1c(O)c(O)c2c(c1C=O)[C@@H]1O[C@H](O2)c2c(C)c(O)c(O)c(O)c2C1=O (racemic)	0.58

Each compound was assayed against Dual specificity mitogen-activated protein kinase kinase 1 (Homo sapiens, UniProt Q02750) (assay: Inhibition of wild type MEK1 (unknown origin)). Conditions: not given.

SMILES	IC50 [µM]
Cc1c(O)c(O)c2c(c1C=O)[C@@H]1O[C@H](O2)c2c(C)c(O)c(O)c(O)c2C1=O (racemic)	> 30

What follows are compounds tested against Histone deacetylase 2 (Homo sapiens, UniProt Q92769) (assay: Inhibition of recombinant HDAC2 (unknown origin) using Fluor-de-Lys-SIRT1 as substrate by fluorescence assay). Conditions: not given.

SMILES	IC50 [µM]
Cc1c(O)c(O)c2c(c1C=O)[C@@H]1O[C@H](O2)c2c(C)c(O)c(O)c(O)c2C1=O (racemic)	10

Source: ChEMBL document CHEMBL3102702, “Protein kinase and HDAC inhibitors from the endophytic fungus Epicoccum nigrum” (J Nat Prod, 2014)
